From ChEMBL document CHEMBL1149142, “Synthesis, biological activity and molecular modeling of 6-benzylthioinosine analogues as subversive substrates of Toxoplasma gondii adenosine kinase” (2004)

Columns and labels:
[1] = Effect of compound on percent survival of human fibroblast cells in culture was determined at 0 uM; type: functional
Summary of the method: (§1)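 Uninfected human foreskin fibroblast monolayers (≤30 passages) in RPMI 1640 are attached for at least 24 h at 37 °C in 5% CO2. Compound is added at the same concentrations as in the parasite assay and incubated 48 h. MTT is added for 4 h, formazan is dissolved in DMSO, and absorbance is read at 540 nm; at least triplicates.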

Toxoplasma gondii [2] = assay: Effect of compound on percent survival of wild type (RH) strain of Toxoplasma gondii grown in human fibroblast cells at 50 uM; type: functional
Summary of the method: (§2)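 Human foreskin fibroblast monolayers (≤30 passages) in RPMI 1640 are infected with tachyzoites at one parasite per cell in 3% FBS for 1 h, then washed, with FBS kept at 10%. Compound is added in 50% ethanol stock (2.5% ethanol final) and incubated 18 h. Medium is replaced with drug-free [5,6-3H]uracil (2 μCi/mL) for 6 h. TCA-precipitable radioactivity is counted; at least triplicates.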

Toxoplasma gondii [3] = assay: Effect of compound on percent survival of wild type (RH) strain of Toxoplasma gondii grown in human fibroblast cells at 0 uM; type: functional; summary of the method: as §2
Toxoplasma gondii [4] = assay: Effect of compound on percent survival of adenosine kinase deficient strain of Toxoplasma gondii (TgAKe-3) grown in human fibroblast cells at 10 uM; type: functional; summary of the method: as §2
[5] = Effect of compound on percent survival of human fibroblast cells in culture was determined at 50 uM; type: functional; conditions: read-out: Survival; summary of the method: as §1
Toxoplasma gondii [6] = assay: Effect of compound on percent survival of wild type (RH) strain of Toxoplasma gondii grown in human fibroblast cells at 25 uM; type: functional; summary of the method: as §2
Toxoplasma gondii [7] = assay: Effect of compound on percent survival of adenosine kinase deficient strain of Toxoplasma gondii (TgAKe-3) grown in human fibroblast cells at 50 uM; type: functional; summary of the method: as §2
[8] = Effect of compound on percent survival of human fibroblast cells in culture was determined at 25 uM; type: functional; conditions: read-out: Survival; summary of the method: as §1
Toxoplasma gondii [9] = assay: Effect of compound on percent survival of adenosine kinase deficient strain of Toxoplasma gondii (TgAKe-3) grown in human fibroblast cells at 0 uM; type: functional; summary of the method: as §2
Toxoplasma gondii [10] = assay: Effect of compound on percent survival of wild type (RH) strain of Toxoplasma gondii grown in human fibroblast cells at 10 uM; type: functional; summary of the method: as §2
Toxoplasma gondii [11] = assay: Effect of compound on percent survival of adenosine kinase deficient strain of Toxoplasma gondii (TgAKe-3) grown in human fibroblast cells at 5 uM; type: functional; summary of the method: as §2
Toxoplasma gondii [12] = assay: Effect of compound on percent survival of wild type (RH) strain of Toxoplasma gondii grown in human fibroblast cells at 5 uM; type: functional; summary of the method: as §2
[13] = Effect of compound on percent survival of human fibroblast cells in culture was determined at 10 uM; type: functional; conditions: read-out: Survival; summary of the method: as §1
[14] = Effect of compound on percent survival of human fibroblast cells in culture was determined at 5 uM; type: functional; conditions: read-out: Survival; summary of the method: as §1
Toxoplasma gondii [15] = assay: Effect of compound on percent survival of adenosine kinase deficient strain of Toxoplasma gondii (TgAKe-3) grown in human fibroblast cells at 25 uM; type: functional; summary of the method: as §2
[16] = substrate: OC[C@H]1O[C@@H](n2cnc3c(SCc4ccc(OC(F)(F)F)cc4)ncnc32)[C@H](O)[C@@H]1O; assay: (§3) Binding affinity at Toxoplasma gondii adenosine kinase.
Summary of the method: (§4)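 Purified recombinant T. gondii adenosine kinase was expressed in E. coli BL21(DE3)pLysS and purified on two Q-Sepharose columns. The assay contained 50 mM Tris-Cl pH 7.4, 2.5 mM ATP, 5 mM MgCl2, 5 mM creatine phosphate, creatine kinase and 5 μM [8-14C]adenosine, with varied analogue concentrations. Incubation was at 37 °C, stopped by boiling. [14C]AMP was resolved by TLC. Apparent Ki from Dixon plots was taken as apparent Km.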

[17] = substrate: Cc1ccccc1CSc1ncnc2c1ncn2[C@@H]1O[C@H](CO)[C@@H](O)[C@H]1O; assay: as §3; summary of the method: as §4
[18] = substrate: OC[C@H]1O[C@@H](n2cnc3c(SCc4ccc(F)cc4)ncnc32)[C@H](O)[C@@H]1O; assay: as §3; summary of the method: as §4
[19] = substrate: CC(C)(C)c1ccc(CSc2ncnc3c2ncn3[C@@H]2O[C@H](CO)[C@@H](O)[C@H]2O)cc1; assay: as §3; summary of the method: as §4
[20] = substrate: OC[C@H]1O[C@@H](n2cnc3c(SCc4cccc(C(F)(F)F)c4)ncnc32)[C@H](O)[C@@H]1O; assay: as §3; summary of the method: as §4
[21] = substrate: N#Cc1ccc(CSc2ncnc3c2ncn3[C@@H]2O[C@H](CO)[C@@H](O)[C@H]2O)cc1; assay: as §3; summary of the method: as §4
[22] = substrate: OC[C@H]1O[C@@H](n2cnc3c(SCc4ccc(Br)cc4)ncnc32)[C@H](O)[C@@H]1O; assay: as §3; summary of the method: as §4
[23] = substrate: O=[N+]([O-])c1ccc(CSc2ncnc3c2ncn3[C@@H]2O[C@H](CO)[C@@H](O)[C@H]2O)cc1; assay: as §3; summary of the method: as §4
[24] = substrate: OC[C@H]1O[C@@H](n2cnc3c(SCc4ccccc4Cl)ncnc32)[C@H](O)[C@@H]1O; assay: as §3; summary of the method: as §4
[25] = substrate: Cc1cccc(CSc2ncnc3c2ncn3[C@@H]2O[C@H](CO)[C@@H](O)[C@H]2O)c1; assay: as §3; summary of the method: as §4
[26] = substrate: Nc1ncnc2c1ncn2[C@@H]1O[C@H](CO)[C@@H](O)[C@H]1O; assay: as §3; summary of the method: as §4
[27] = substrate: O=[N+]([O-])c1cccc(CSc2ncnc3c2ncn3[C@@H]2O[C@H](CO)[C@@H](O)[C@H]2O)c1; assay: as §3; summary of the method: as §4
[28] = substrate: Cc1cc(C)c(CSc2ncnc3c2ncn3[C@@H]2O[C@H](CO)[C@@H](O)[C@H]2O)c(C)c1; assay: as §3; summary of the method: as §4
[29] = substrate: COc1ccc(CSc2ncnc3c2ncn3[C@@H]2O[C@H](CO)[C@@H](O)[C@H]2O)cc1; assay: as §3; summary of the method: as §4
[30] = substrate: OC[C@H]1O[C@@H](n2cnc3c(SCc4ccc(Cl)cc4)ncnc32)[C@H](O)[C@@H]1O; assay: as §3; summary of the method: as §4
[31] = substrate: Cc1ccc(CSc2ncnc3c2ncn3[C@@H]2O[C@H](CO)[C@@H](O)[C@H]2O)cc1; assay: as §3; summary of the method: as §4
[32] = substrate: OC[C@H]1O[C@@H](n2cnc3c(SCc4ccc(Cl)cc4Cl)ncnc32)[C@H](O)[C@@H]1O; assay: as §3; summary of the method: as §4
[33] = substrate: OC[C@H]1O[C@@H](n2cnc3c(SCc4ccc(Cl)c(Cl)c4)ncnc32)[C@H](O)[C@@H]1O; assay: as §3; summary of the method: as §4
[34] = substrate: OC[C@H]1O[C@@H](n2cnc3c(SCc4c(F)cccc4Cl)ncnc32)[C@H](O)[C@@H]1O; assay: as §3; summary of the method: as §4
[35] = substrate: OC[C@H]1O[C@@H](n2cnc3c(SCc4ccccc4)ncnc32)[C@H](O)[C@@H]1O; assay: as §3; summary of the method: as §4
[36] = substrate: COC(=O)c1ccc(CSc2ncnc3c2ncn3[C@@H]2O[C@H](CO)[C@@H](O)[C@H]2O)cc1; assay: as §3; summary of the method: as §4

OC[C@H]1O[C@@H](n2cnc3c(SCc4ccc(Cl)cc4Cl)ncnc32)[C@H](O)[C@@H]1O
Survival [1]: 100%
survival at 50 µM (Toxoplasma gondii [2]): 0%
Survival (Toxoplasma gondii [3]): 100%
survival at 10 µM (Toxoplasma gondii [4]): 100%
viability at 50 µM [5]: 99.5%
survival at 25 µM (Toxoplasma gondii [6]): 34.5%
survival at 50 µM (Toxoplasma gondii [7]): 100%
viability at 25 µM [8]: 94%
Survival (Toxoplasma gondii [9]): 100%
survival at 10 µM (Toxoplasma gondii [10]): 79.1%
survival at 5 µM (Toxoplasma gondii [11]): 100%
survival at 5 µM (Toxoplasma gondii [12]): 94.8%
viability at 10 µM [13]: 99.2%
viability at 5 µM [14]: 98.1%
survival at 25 µM (Toxoplasma gondii [15]): 100%

CCc1nc(N)nc(N)c1-c1ccc(Cl)cc1 [PYRIMETHAMINE]
Survival [1]: 100%
survival at 50 µM (Toxoplasma gondii [2]): 6.9%
Survival (Toxoplasma gondii [3]): 100%
viability at 50 µM [5]: 100%
survival at 25 µM (Toxoplasma gondii [6]): 11.8%
viability at 25 µM [8]: 100%
survival at 10 µM (Toxoplasma gondii [10]): 36.3%
survival at 5 µM (Toxoplasma gondii [12]): 53.8%
viability at 10 µM [13]: 98.8%
viability at 5 µM [14]: 100%

OC[C@H]1O[C@@H](n2cnc3c(SCc4ccc(OC(F)(F)F)cc4)ncnc32)[C@H](O)[C@@H]1O
Survival [1]: 100%
survival at 50 µM (Toxoplasma gondii [2]): 44%
Survival (Toxoplasma gondii [3]): 100%
survival at 10 µM (Toxoplasma gondii [4]): 100%
viability at 50 µM [5]: 98.6%
survival at 25 µM (Toxoplasma gondii [6]): 54.5%
survival at 50 µM (Toxoplasma gondii [7]): 95.1%
viability at 25 µM [8]: 97.4%
Survival (Toxoplasma gondii [9]): 100%
survival at 10 µM (Toxoplasma gondii [10]): 64.9%
survival at 5 µM (Toxoplasma gondii [11]): 100%
survival at 5 µM (Toxoplasma gondii [12]): 93.1%
viability at 10 µM [13]: 99.9%
viability at 5 µM [14]: 100%
survival at 25 µM (Toxoplasma gondii [15]): 97.6%

Nc1ccc(S(=O)(=O)Nc2ncccn2)cc1 [SULFADIAZINE]
Survival [1]: 100%
survival at 50 µM (Toxoplasma gondii [2]): 46.6%
Survival (Toxoplasma gondii [3]): 100%
viability at 50 µM [5]: 100%
survival at 25 µM (Toxoplasma gondii [6]): 59.2%
viability at 25 µM [8]: 99.8%
survival at 10 µM (Toxoplasma gondii [10]): 64.5%
survival at 5 µM (Toxoplasma gondii [12]): 75.7%
viability at 10 µM [13]: 99.7%
viability at 5 µM [14]: 98.2%

CC(C)(C)c1ccc(CSc2ncnc3c2ncn3[C@@H]2O[C@H](CO)[C@@H](O)[C@H]2O)cc1
Survival [1]: 100%
survival at 50 µM (Toxoplasma gondii [2]): 12.2%
Survival (Toxoplasma gondii [3]): 100%
survival at 10 µM (Toxoplasma gondii [4]): 100%
viability at 50 µM [5]: 99.7%
survival at 25 µM (Toxoplasma gondii [6]): 47.2%
survival at 50 µM (Toxoplasma gondii [7]): 100%
viability at 25 µM [8]: 100%
Survival (Toxoplasma gondii [9]): 100%
survival at 10 µM (Toxoplasma gondii [10]): 71.7%
survival at 5 µM (Toxoplasma gondii [11]): 100%
survival at 5 µM (Toxoplasma gondii [12]): 83.3%
viability at 10 µM [13]: 100%
viability at 5 µM [14]: 97.4%
survival at 25 µM (Toxoplasma gondii [15]): 100%

B1: Adenosine kinase (Toxoplasma gondii), Q9TVW2 (protein)
chain: MAVDSSNSATGPMRVFAIGNPILDLVAEVPSSFLDEFFLKRGDATLATPEQMRIYSTLDQFNPTSLPGGSALNSVRVVQKLLRKPGSAGYMGAIGDDPRGQVLKELCDKEGLATRFMVAPGQSTGVCAVLINEKERTLCTHLGACGSFRLPEDWTTFASGALIFYATAYTLTATPKNALEVAGYAHGIPNAIFTLNLSAPFCVELYKDAMQSLLLHTNILFGNEEEFAHLAKVHNLVAAEKTALSTANKEHAVEVCTGALRLLTAGQNTGATKLVVMTRGHNPVIAAEQTADGTVVVHEVGVPVVAAEKIVDTNGAGDAFVGGFLYALSQGKTVKQCIMCGNACAQDVIQHVGFSLSFTSLPC
Km [16]: 141 µM
Km [17]: 1.5 µM
Km [18]: 1.2 µM
Km [19]: 113 µM
Km [20]: 2.9 µM
Km [21]: 0.9 µM
Km [22]: 7.5 µM
Km [23]: 1.1 µM
Km [24]: 1.4 µM
Km [25]: 1.3 µM
Km [26]: 2.4 µM
Km [27]: 3 µM
Km [28]: 150 µM
Km [29]: 2.6 µM
Km [30]: 2.1 µM
Km [31]: 3.3 µM
Km [32]: 0.7 µM
Km [33]: 2.5 µM
Km [34]: 37.7 µM
Km [35]: 2.4 µM
Km [36]: 96.1 µM
